Reference: ChEMBL document CHEMBL3120060, “Synthesis, in vitro anticancer evaluation and in silico studies of novel imidazo[2,1-b]thiazole derivatives bearing pyrazole moieties” (2014)

Tests used:
Assay type in all cases: functional
Malme-3M = experiment: Cytotoxicity against human MALME-3M cells assessed as cell growth at 10 uM after 48 hrs by SRB assay; conditions: read-out: Activity
Procedure, shortened: (§1)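 NCI-60 single-dose screen. Cell lines grown in RPMI 1640 with 5% FBS and 2 mM L-glutamine, plated at 5000–40,000 cells/well according to doubling time, then preincubated 24 h at 37 °C in 5% CO2. Compounds dissolved in DMSO, tested at 10^-5 M for 48 h. Adherent cells fixed with cold TCA (10% final) and stained with 0.4% SRB in 1% acetic acid. Growth expressed as percent of untreated control.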

RXF 393 = experiment: Cytotoxicity against human RXF393 cells assessed as cell growth at 10 uM after 48 hrs by SRB assay; conditions: RXF 393, 48 h, read-out: Activity; procedure, shortened: as §1
SR = experiment: Cytotoxicity against human SR cells assessed as cell growth at 10 uM after 48 hrs by SRB assay; conditions: read-out: Activity
Procedure, shortened: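 Leukemia line, NCI-60 single-dose screen at 10^-5 M. Cells are grown in RPMI 1640 with 5% FBS and 2 mM L-glutamine, plated by doubling time, and preincubated 24 h at 37 °C with 5% CO2. After 48 h drug exposure, settled cells are fixed with 80% TCA (final 16%) and stained with SRB. Percent growth is calculated against untreated control and time-zero plates.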

LOX IMVI = experiment: Cytotoxicity against human LOXIMVI cells assessed as cell growth at 10 uM after 48 hrs by SRB assay; conditions: read-out: Activity; procedure, shortened: as §1
[1] = Cytotoxicity against human OVCAR4 cells assessed as cell growth at 10 uM after 48 hrs by SRB assay; conditions: OVCAR-4, 48 h, read-out: Activity; procedure, shortened: as §1
KM12 = experiment: Cytotoxicity against human KM12 cells assessed as cell growth at 10 uM after 48 hrs by SRB assay; conditions: KM12, 48 h, read-out: Activity; procedure, shortened: as §1
HCT-15 = experiment: Cytotoxicity against human HCT15 cells assessed as cell growth at 10 uM after 48 hrs by SRB assay; conditions: HCT-15, 48 h, read-out: Activity; procedure, shortened: as §1
IGROV-1 = experiment: Cytotoxicity against human IGROV1 cells assessed as cell growth at 10 uM after 48 hrs by SRB assay; conditions: IGROV-1, 48 h, read-out: Activity; procedure, shortened: as §1
RPMI-8226 = experiment: Cytotoxicity against human RPMI8226 cells assessed as cell growth at 10 uM after 48 hrs by SRB assay; conditions: RPMI-8226, 48 h, read-out: Activity; procedure, shortened: as §1
DU-145 = experiment: Cytotoxicity against human DU145 cells assessed as cell growth at 10 uM after 48 hrs by SRB assay; conditions: DU-145, 48 h, read-out: Activity; procedure, shortened: as §1
U-251 = experiment: Cytotoxicity against human U251 cells assessed as cell growth at 10 uM after 48 hrs by SRB assay; conditions: U-251, 48 h, read-out: Activity
Procedure, shortened: (§2)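 NCI-60 single-dose screen at 10^-5 M. Adherent lines are grown in RPMI 1640 with 5% FBS and 2 mM L-glutamine, seeded at 5000–40,000 cells/well by doubling time, and preincubated 24 h at 37 °C in 5% CO2. Drug is added from DMSO stock diluted in medium, then 48 h. Cells are fixed in cold TCA (final 10%) for 60 min and stained with 0.4% SRB in 1% acetic acid. Growth is expressed as % of untreated control using time-zero plates.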

HCC 2998 = experiment: Cytotoxicity against human HCC2998 cells assessed as cell growth at 10 uM after 48 hrs by SRB assay; conditions: HCC 2998, 48 h, read-out: Activity; procedure, shortened: as §1
MOLT-4 = experiment: Cytotoxicity against human MOLT4 cells assessed as cell growth at 10 uM after 48 hrs by SRB assay; conditions: MOLT-4, 48 h, read-out: Activity; procedure, shortened: as §1
[2] = Cytotoxicity against human UO31 cells assessed as cell growth at 10 uM after 48 hrs by SRB assay; conditions: UO-31, 48 h, read-out: Activity; procedure, shortened: as §2
[3] = Cytotoxicity against human UACC257 cells assessed as cell growth at 10 uM after 48 hrs by SRB assay; conditions: UACC-257, 48 h, read-out: Activity; procedure, shortened: as §2
K562 = experiment: Cytotoxicity against human K562 cells assessed as cell growth at 10 uM after 48 hrs by SRB assay; conditions: K562, 48 h, read-out: Activity; procedure, shortened: as §1
786-0 = experiment: Cytotoxicity against human 786-0 cells assessed as cell growth at 10 uM after 48 hrs by SRB assay; conditions: 786-0, 48 h, read-out: Activity; procedure, shortened: as §1
[4] = Cytotoxicity against human NCI-ADR-RES cells assessed as cell growth at 10 uM after 48 hrs by SRB assay; conditions: read-out: Activity; procedure, shortened: as §1
SK-MEL-28 = experiment: Cytotoxicity against human SK-MEL-28 cells assessed as cell growth at 10 uM after 48 hrs by SRB assay; conditions: SK-MEL-28, 48 h, read-out: Activity; procedure, shortened: as §1
OVCAR-3 = experiment: Cytotoxicity against human OVCAR3 cells assessed as cell growth at 10 uM after 48 hrs by SRB assay; conditions: OVCAR-3, 48 h, read-out: Activity; procedure, shortened: as §1
CAKI-1 = experiment: Cytotoxicity against human CAKI-1 cells assessed as cell growth at 10 uM after 48 hrs by SRB assay; conditions: CAKI-1, 48 h, read-out: Activity; procedure, shortened: as §1
SNB-75 = experiment: Cytotoxicity against human SNB75 cells assessed as cell growth at 10 uM after 48 hrs by SRB assay; conditions: SNB-75, 48 h, read-out: Activity; procedure, shortened: as §1
A498 = experiment: Cytotoxicity against human A498 cells assessed as cell growth at 10 uM after 48 hrs by SRB assay; conditions: A498, 48 h, read-out: Activity; procedure, shortened: as §1
SF-295 = experiment: Cytotoxicity against human SF295 cells assessed as cell growth at 10 uM after 48 hrs by SRB assay; conditions: SF-295, 48 h, read-out: Activity; procedure, shortened: as §1
[5] = Cytotoxicity against human Hs578T cells assessed as cell growth at 10 uM after 48 hrs by SRB assay; conditions: Hs-578T, read-out: Activity; procedure, shortened: as §1
SF-539 = experiment: Cytotoxicity against human SF539 cells assessed as cell growth at 10 uM after 48 hrs by SRB assay; conditions: SF-539, 48 h, read-out: Activity; procedure, shortened: as §1
M14 = experiment: Cytotoxicity against human M14 cells assessed as cell growth at 10 uM after 48 hrs by SRB assay; conditions: M14, 48 h, read-out: Activity; procedure, shortened: as §1
TK-10 = experiment: Cytotoxicity against human TK10 cells assessed as cell growth at 10 uM after 48 hrs by SRB assay; conditions: TK-10, 48 h, read-out: Activity; procedure, shortened: as §2
OVCAR-8 = experiment: Cytotoxicity against human OVCAR8 cells assessed as cell growth at 10 uM after 48 hrs by SRB assay; conditions: OVCAR-8, 48 h, read-out: Activity; procedure, shortened: as §1

O=C1CN2C(c3ccc(Cl)cc3)=CSC2=N1
growth at 10 µM (Malme-3M): 99.3%
growth at 10 µM (RXF 393): 111%
growth at 10 µM (SR): 77.8%
growth at 10 µM (LOX IMVI): 98.9%
growth at 10 µM [1]: 90.3%
growth at 10 µM (KM12): 100%
growth at 10 µM (HCT-15): 93.3%
growth at 10 µM (IGROV-1): 95.2%
growth at 10 µM (RPMI-8226): 89.2%
growth at 10 µM (DU-145): 102%
growth at 10 µM (U-251): 94.3%
growth at 10 µM (HCC 2998): 101%
growth at 10 µM (MOLT-4): 79.1%
growth at 10 µM [2]: 92.7%
growth at 10 µM [3]: 96.3%
growth at 10 µM (K562): 79.7%
growth at 10 µM (786-0): 94%
growth at 10 µM [4]: 102%
growth at 10 µM (SK-MEL-28): 95.7%
growth at 10 µM (OVCAR-3): 105%
growth at 10 µM (CAKI-1): 81.3%
growth at 10 µM (SNB-75): 75.8%
growth at 10 µM (A498): 70.2%
growth at 10 µM (SF-295): 80%
growth at 10 µM [5]: 111%
growth at 10 µM (SF-539): 94.8%
growth at 10 µM (M14): 97%
growth at 10 µM (TK-10): 79.9%
growth at 10 µM (OVCAR-8): 96%
